From ChEMBL document CHEMBL1671691 (Antimicrob Agents Chemother, 2010)

What was measured:
Influenza A virus [1] = test: Antiviral activity against Influenza A virus (A/Illinois/10/2009(H1N1)) infected in MDCK cells from Mill Hill assessed as log reduction in viral titer at 4.7 uM after 24 hrs by immunofluorescent assay; format: functional
How it was run: (§1)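 Yield reduction in MDCK-ATCC or MDCK-Mill Hill cells infected at MOI ∼0.01. Adsorption 1 h at 4°C, washed, then DMEM with 2 μg/ml TPCK-trypsin and drug. At 24 h, supernatants were titrated by immunofluorescent focus assay on MDCK cells with anti-NP monoclonals and FITC secondary. Titres as log10 FFU per 100 μl; detection limit <10 FFU. Quadruplicate, mean ± SD.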

Influenza A virus [2] = test: Antiviral activity against Influenza A virus (A/Illinois/10/2009(H1N1)) infected in MDCK cells from ATCC assessed as log reduction in viral titer at 128 uM after 24 hrs by immunofluorescent assay; format: functional; how it was run: as §1
Influenza A virus [3] = test: Antiviral activity against Influenza A virus (A/California/04/2009(H1N1)) infected in MDCK cells from ATCC assessed as log reduction in viral titer at 1.6 uM after 24 hrs by immunofluorescent assay; format: functional; how it was run: as §1
Influenza A virus [4] = test: Antiviral activity against sInfluenza A virus (A/California/04/2009(H1N1)) infected in MDCK cells from Mill Hill assessed as log reduction in viral titer at 4.7 uM after 24 hrs by immunofluorescent assay; format: functional
How it was run: (§2)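 MDCK cells (ATCC or Mill Hill) infected with 2009 pandemic H1N1 at MOI ~0.01, 1 h adsorption at 4°C, washed. DMEM with 2 μg/ml TPCK-trypsin plus drug for 24 h at 37°C. Supernatants titrated on MDCK cells by focus formation: methanol/acetic acid fixation, anti-nucleoprotein MAbs, FITC secondary, foci counted. Titre as log10 FFU per 100 μl; detection limit <10 FFU; quadruplicate wells.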

Influenza A virus [5] = test: microbe, parasite or virus in culture; conditions: MDCK, 72 h
Influenza A virus [6] = test: Antiviral activity against Influenza A virus (A/California/04/2009(H1N1)) infected in MDCK cells from Mill Hill assessed as log reduction in viral titer at 128 uM after 24 hrs by immunofluorescent assay; format: functional; how it was run: as §1
Influenza A virus [7] = test: Antiviral activity against Influenza A virus (A/Mexico/4604/2009(H1N1)) infected in MDCK cells from Mill Hill assessed as log reduction in viral titer at 14.2 uM after 24 hrs by immunofluorescent assay; format: functional; how it was run: as §1
Influenza A virus [8] = test: Antiviral activity against Influenza A virus (A/Mexico/4604/2009(H1N1)) infected in MDCK cells from Mill Hill assessed as log reduction in viral titer at 1.6 uM after 24 hrs by immunofluorescent assay; format: functional; how it was run: as §1
Influenza A virus [9] = test: Antiviral activity against Influenza A virus (A/Illinois/10/2009(H1N1)) infected in MDCK cells from Mill Hill assessed as log reduction in viral titer at 128 uM after 24 hrs by immunofluorescent assay; format: functional; how it was run: as §1
Influenza A virus [10] = test: Antiviral activity against Influenza A virus (A/Illinois/10/2009(H1N1)) infected in MDCK cells from Mill Hill assessed as log reduction in viral titer at 42.7 uM after 24 hrs by immunofluorescent assay; format: functional; how it was run: as §1
Influenza A virus [11] = test: microbe, parasite or virus in culture; conditions: (A/Swine/South Dakota/03/2008(H1N1)), MDCK, 72 h
Influenza A virus [12] = test: Antiviral activity against Influenza A virus (A/Illinois/10/2009(H1N1)) infected in MDCK cells from ATCC assessed as log reduction in viral titer at 4.7 uM after 24 hrs by immunofluorescent assay; format: functional; how it was run: as §1
Influenza A virus [13] = test: Antiviral activity against sInfluenza A virus (A/California/04/2009(H1N1)) infected in MDCK cells from ATCC assessed as log reduction in viral titer at 4.7 uM after 24 hrs by immunofluorescent assay; format: functional; how it was run: as §2
Influenza A virus [14] = test: Antiviral activity against sInfluenza A virus (A/Washington/29/2009(H1N1))) infected in MDCK cells from Mill Hill assessed as log reduction in viral titer at 14.2 uM after 24 hrs by immunofluorescent assay; format: functional, Influenza A virus (A/Washington/29/2009(H1N1)); how it was run: as §2
Influenza A virus [15] = test: Antiviral activity against sInfluenza A virus (A/Washington/29/2009(H1N1)) infected in MDCK cells from ATCC assessed as log reduction in viral titer at 4.7 uM after 24 hrs by immunofluorescent assay; format: functional, Influenza A virus (A/Washington/29/2009(H1N1)); how it was run: as §2
Influenza A virus [16] = test: Antiviral activity against Influenza A virus (A/Illinois/10/2009(H1N1)) infected in MDCK cells from ATCC assessed as log reduction in viral titer at 14.2 uM after 24 hrs by immunofluorescent assay; format: functional; how it was run: as §1
Influenza A virus [17] = test: Antiviral activity against Influenza A virus (A/Mexico/4604/2009(H1N1)) infected in MDCK cells from Mill Hill assessed as inhibition of viral replication after 3 days by microscopic analysis using crystal violet stain; format: functional
Influenza A virus [18] = test: Antiviral activity against Influenza A virus (A/Mexico/4604/2009(H1N1))infected in MDCK cells from Mill Hill assessed as log reduction in viral titer at 4.7 uM after 24 hrs by immunofluorescent assay; format: functional; how it was run: as §1
Influenza A virus [19] = test: Antiviral activity against sInfluenza A virus (A/Washington/29/2009(H1N1)) infected in MDCK cells from ATCC assessed as log reduction in viral titer at 128 uM after 24 hrs by immunofluorescent assay; format: functional, Influenza A virus (A/Washington/29/2009(H1N1)); how it was run: as §2
Influenza A virus [20] = test: Antiviral activity against sInfluenza A virus (A/Washington/29/2009(H1N1)) infected in MDCK cells from Mill Hill assessed as log reduction in viral titer at 4.7 uM after 24 hrs by immunofluorescent assay; format: functional, Influenza A virus (A/Washington/29/2009(H1N1)); how it was run: as §2
Influenza A virus [21] = test: Antiviral activity against sInfluenza A virus (A/California/04/2009(H1N1))infected in MDCK cells from ATCC assessed as log reduction in viral titer at 14.2 uM after 24 hrs by immunofluorescent assay; format: functional; how it was run: as §2
Influenza A virus [22] = test: microbe, parasite or virus in culture; conditions: (A/turkey/VA/4529/2002 (H7N2)), MDCK, 72 h
Influenza A virus [23] = test: Antiviral activity against Influenza A virus (A/Mexico/4604/2009(H1N1)) infected in MDCK cells from Mill Hill assessed as log reduction in viral titer at 42.7 uM after 24 hrs by immunofluorescent assay; format: functional; how it was run: as §1
Influenza A virus [24] = test: Antiviral activity against Influenza A virus (A/Mexico/4604/2009(H1N1)) infected in MDCK cells from ATCC assessed as log reduction in viral titer at 1.6 uM after 24 hrs by immunofluorescent assay; format: functional; how it was run: as §1
Influenza A virus [25] = test: Antiviral activity against Influenza A virus (A/Mexico/4604/2009(H1N1)) infected in MDCK cells from ATCC assessed as inhibition of viral replication after 3 days by microscopic analysis using crystal violet stain; format: functional
How it was run: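 Confluent MDCK-ATCC monolayers infected with virus diluted to give 15–45 plaques/well. Adsorption 1 h at 37°C without drug, then washed. Overlaid with 0.8% agarose in MEM containing drug plus TPCK-trypsin: 3 μg/ml for seasonal viruses, 2 μg/ml for 2009 A(H1N1). Incubated 3 days at 37°C, 5% CO2. Ethanol-fixed, crystal violet-stained, plaques counted. EC50 by curve fit; duplicates on three occasions, mean ± SD.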

For NC(=O)c1nc(F)cnc1O [FAVIPIRAVIR], the log10FFU (Influenza A virus [1]) was 3.8, the log10FFU (Influenza A virus [2]) was <1 and the log10FFU (Influenza A virus [3]) was 2.7. For the same compound, the log10FFU (Influenza A virus [4]) was 3.6, the EC50 (Influenza A virus [5]) was 0.96 µM and the log10FFU (Influenza A virus [6]) was <1. The log10FFU (Influenza A virus [7]) was 4.6, the log10FFU (Influenza A virus [8]) was 6.2 and the log10FFU (Influenza A virus [9]) was <1. The log10FFU (Influenza A virus [10]) was 1.7, the EC50 (Influenza A virus [11]) was 0.83 µM and the log10FFU (Influenza A virus [12]) was 4.4. It also gave a log10FFU (Influenza A virus [13]) of 1.8, a log10FFU (Influenza A virus [14]) of 3.1 and a log10FFU (Influenza A virus [15]) of 3.9. For the same compound, the log10FFU (Influenza A virus [16]) was 3.1, the log10FFU (Influenza A virus [17]) was 36.16 and the log10FFU (Influenza A virus [18]) was 6.2. The log10FFU (Influenza A virus [19]) was 1, the log10FFU (Influenza A virus [20]) was 4.7 and the log10FFU (Influenza A virus [21]) was <1. The EC50 (Influenza A virus [22]) was 1.53 µM, the log10FFU (Influenza A virus [23]) was 2.1 and the log10FFU (Influenza A virus [24]) was 4.4. The log10FFU (Influenza A virus [25]) was 0.35.
